Measurements as given in ChEMBL document CHEMBL5214961, “Novel Allosteric Inhibitor-Derived AKT Proteolysis Targeting Chimeras (PROTACs) Enable Potent and Selective AKT Degradation in KRAS/BRAF Mutant Cells” (J Med Chem, 2022).
Activity calls are given as the source filed them. No cut-off for these calls is given here.

Assays:
SW-620 [1] = assay: Induction of apoptosis in human SW620 cells harboring KRAS mutant assessed as cell death at 5 uM measured upto 72 hrs; format: functional, cell-based
Procedure, shortened: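 SW620 cells given 5 μM compound or DMSO; percent cell death followed with DRAQ7 at 0, 24, 36, 48 and 72 h. Standard errors taken from three independent experiments.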

SW-620 [2] = assay: Antiproliferative activity against human SW620 cells harboring KRAS mutant assessed as inhibition of cell growth incubated for 5 days by IncuCyte live-cell imaging analysis; format: functional, cell-based; conditions: SW-620, 120 h, time 5 day
[3] = Toxicity in Swiss albino mouse assessed as clinical signs at 75 mg/kg, ip administered as single dose and measured for 12 hrs; format: organism-based; conditions: in vivo
Procedure, shortened: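 Male Swiss albino mice given a single 75 mg/kg IP dose in 5% NMP/5% Solutol HS-15/90% saline; watched for clinical signs across a 12 h pharmacokinetic sampling period.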

[4] = Cmax in Swiss albino mouse at 75 mg/kg, ip administered as single dose and measured for 12 hrs by LC-MS/MS analysis; format: ADME, organism-based; parameters: dose 75 mg/kg, time 12 hrs, route ip; conditions: in vivo
Procedure, shortened: (§1)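 Single IP dose of 75 mg/kg to male Swiss albino mice (six dosed); compound as HCl salt in 5% v/v NMP, 5% v/v Solutol HS-15, 90% v/v normal saline. About 60 μL plasma taken from three mice at 0.5, 1, 2, 4, 8 and 12 h; LC-MS/MS quantitation (LLOQ 1.02 ng/mL); values are means of 3 mice.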

[5] = Tmax in Swiss albino mouse at 75 mg/kg, ip administered as single dose and measured for 12 hrs by LC-MS/MS analysis; format: ADME, organism-based; conditions: in vivo; procedure, shortened: as §1
[6] = Plasma concentration in Swiss albino mouse at 75 mg/kg, ip administered as single dose and measured for 12 hrs by LC-MS/MS analysis; format: ADME, organism-based; procedure, shortened: as §1
[7] = biological target: T1, RAC-beta serine/threonine-protein kinase (Homo sapiens, UniProt P31751); assay: Induction of AKT2 degradation in human SW620 cells at 0.01 to 10 uM incubated for 24 hrs by Western blot analysis; format: cell-based; conditions: dose 0.01-10 µM
[8] = biological target: T2, RAC-alpha serine/threonine-protein kinase (Homo sapiens, UniProt P31749); assay: Induction of AKT1 degradation in human SW620 cells at 0.01 to 10 uM incubated for 24 hrs by Western blot analysis; format: cell-based; conditions: dose 0.01-10 µM
Target sequence in this assay (P31749 whole entry): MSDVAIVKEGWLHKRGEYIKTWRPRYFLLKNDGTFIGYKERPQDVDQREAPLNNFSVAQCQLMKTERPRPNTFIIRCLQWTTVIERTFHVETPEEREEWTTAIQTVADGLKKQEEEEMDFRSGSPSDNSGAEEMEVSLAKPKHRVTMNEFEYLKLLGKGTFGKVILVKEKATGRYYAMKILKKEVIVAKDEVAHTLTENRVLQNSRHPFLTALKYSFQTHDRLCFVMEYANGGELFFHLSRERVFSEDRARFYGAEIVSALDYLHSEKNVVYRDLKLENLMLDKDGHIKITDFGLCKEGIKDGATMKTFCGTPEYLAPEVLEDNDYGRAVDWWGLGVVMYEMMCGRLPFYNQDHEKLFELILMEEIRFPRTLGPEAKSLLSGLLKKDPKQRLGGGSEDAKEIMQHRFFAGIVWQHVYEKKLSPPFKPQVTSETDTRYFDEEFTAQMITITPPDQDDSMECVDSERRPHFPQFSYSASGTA

PC-3 = assay: Inhibition of colony formation in human PC-3 cells at 0.1 to 10 uM incubated for 2 weeks with media replacement for every 2 days by crystal violet staining based analysis; format: functional, cell-based; conditions: dose 0.1-10 µM
Procedure, shortened: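 PC3 cells kept 14 days with compound; compound-containing medium replenished every two days. Viable cells stained with 0.5% crystal violet.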

[9] = biological target: T2, RAC-alpha serine/threonine-protein kinase; assay: Induction of AKT degradation in MS-21 resistant human SW620 cells harboring KRAS-mutant assessed as reduction in total Akt level at 1 uM incubated for 24 hrs by Western blot analysis; format: cell-based
Procedure, shortened: (§2)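 Cells grown in DMEM with 10% FBS at 37 °C, 5% CO2, then exposed to compound at 1 μM for 24 h. Lysates made in 2X urea/SDS sample buffer, run on 4–12% Bis-Tris gels, transferred to PVDF, probed for total AKT overnight at 4 °C; HRP/chemiluminescence detection with β-actin as loading control.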
Target sequence in this assay (P31749 whole entry): as above

[10] = biological target: T2, RAC-alpha serine/threonine-protein kinase; assay: Induction of AKT degradation in MS-21 resistant human MIA PaCa-2 cells harboring KRAS-mutant assessed as reduction in total Akt level at 1 uM incubated for 24 hrs by Western blot analysis; format: cell-based
Target sequence in this assay (P31749 whole entry): as above

[11] = biological target: T2, RAC-alpha serine/threonine-protein kinase; assay: Inhibition of AKT1 (unknown origin) preincubated for 20 mins followed by [33P]-ATP addition measured after 120 mins by hotspot kinase assay
Target sequence in this assay (P31749 whole entry): as above

[12] = biological target: T1, RAC-beta serine/threonine-protein kinase; assay: Inhibition of AKT2 (unknown origin) preincubated for 20 mins followed by [33P]-ATP addition measured after 120 mins by hotspot kinase assay
[13] = biological target: RAC-gamma serine/threonine-protein kinase (Homo sapiens, UniProt Q9Y243); assay: Inhibition of AKT3 (unknown origin) preincubated for 20 mins followed by [33P]-ATP addition measured after 120 mins by hotspot kinase assay
[14] = biological target: T2, RAC-alpha serine/threonine-protein kinase; assay: Induction of AKT degradation in MS21-resistant human SW620 cells harboring KRAS/BRAF mutant assessed as reduction in total AKT level incubated for 24 hrs by Western blot analysis; format: cell-based
Procedure, shortened: (§3)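 Dose-response in DMEM/10% FBS culture: compound at the indicated concentrations, up to 10 μM, for 24 h. Total AKT read by western blot of urea/SDS lysates with β-actin loading control; in SW620 a DC50 was fitted from the concentration-response blot data.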
Target sequence in this assay (P31749 whole entry, looked up, change not shown): as the sequence (P31749 whole entry) above

[15] = biological target: T2, RAC-alpha serine/threonine-protein kinase; assay: Induction of AKT degradation in MS21-resistant human SW620 cells harboring KRAS/BRAF mutant assessed as reduction in total AKT level at 100 nM incubated for 24 hrs by Western blot analysis relative to control; format: cell-based; parameters: scale not given: the % may be the effect or the level left; procedure, shortened: as §3
Target sequence in this assay (P31749 whole entry): as above

[16] = biological target: T2, RAC-alpha serine/threonine-protein kinase; assay: Induction of AKT degradation in MS21-resistant human COLO 205 cells harboring BRAF mutant assessed as reduction in total AKT level at 1 uM incubated for 24 hrs by Western blot analysis; format: cell-based; procedure, shortened: as §2
Target sequence in this assay (P31749 whole entry): as above

[17] = biological target: T2, RAC-alpha serine/threonine-protein kinase; assay: Induction of AKT degradation in MS21-resistant human HT-29 cells harboring BRAF/PI3KA mutant assessed as reduction in total AKT level at 1 uM incubated for 24 hrs by Western blot analysis; format: cell-based; procedure, shortened: as §2
[18] = biological target: T2, RAC-alpha serine/threonine-protein kinase; assay: Induction of AKT degradation in MS21-resistant human SK-MEL-239 cells harboring BRAF mutant assessed as reduction in total AKT level at 1 uM incubated for 24 hrs by Western blot analysis; format: cell-based; procedure, shortened: as §2
[19] = biological target: T2, RAC-alpha serine/threonine-protein kinase; assay: Induction of AKT degradation in MS21-resistant human PANC-1 cells harboring […] mutant assessed as reduction in total AKT level at 1 uM incubated for 24 hrs by Western blot analysis; format: cell-based; procedure, shortened: as §2
[20] = biological target: T2, RAC-alpha serine/threonine-protein kinase; assay: Induction of AKT degradation in MS21-resistant human PANC-1 cells harboring […] mutant assessed as reduction in total AKT level incubated for 24 hrs by Western blot analysis; format: cell-based; conditions: dose 0.01-10 µM, DDE = dose-dependent effect; procedure, shortened: as §3
[21] = biological target: T2, RAC-alpha serine/threonine-protein kinase; assay: Induction of AKT degradation in MS21-resistant human PANC-1 cells harboring […] mutant assessed as reduction in total AKT level at 100 nM incubated for 24 hrs by Western blot analysis relative to control; format: cell-based; parameters: scale not given: the % may be the effect or the level left; procedure, shortened: as §3
[22] = biological target: T2, RAC-alpha serine/threonine-protein kinase; assay: Induction of AKT degradation in MS21-resistant human SW620 cells harboring KRAS/BRAF mutant assessed as reduction in total AKT level at 1 uM by Western blot analysis; format: cell-based; conditions: time 1-24 hrs, TDE = time-dependent effect
Procedure, shortened: (§4)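 SW620 time course: cells given 1 μM compound, with lysates harvested at several time points up to 24 h. Total AKT probed by western blot with β-actin as loading control.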

[23] = biological target: T2, RAC-alpha serine/threonine-protein kinase; assay: Induction of AKT degradation in MS21-resistant human SW620 cells harboring KRAS/BRAF mutant assessed as reduction in total AKT level at 1 uM measured after 12 hrs by Western blot analysis relative to control; format: cell-based; parameters: scale not given: the % may be the effect or the level left; procedure, shortened: as §4
[24] = biological target: T2, RAC-alpha serine/threonine-protein kinase; assay: Induction of AKT degradation in human SW620 cells assessed as reduction in total AKT level at 1 uM measured after 18 hrs by TMT-MS analysis; format: cell-based
Procedure, shortened: (§5)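 SW620 cells treated at 1 μM for 18 h, two biological replicates per condition. Lysates in 8 M urea were reduced with DTT, alkylated with iodoacetamide, digested with trypsin, labeled with TMT, split into 22 fractions and analyzed by nanoLC-MS/MS on a Q-Exactive HF-X. Output is log2 fold change against p value.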

[25] = biological target: Proline-rich AKT1 substrate 1 (Homo sapiens) (UniProt Q96B36); assay: Inhibition of PRAS40 phosphorylation in human SW620 cells at 1 uM measured after 18 hrs by TMT-MS analysis; format: cell-based
[26] = biological target: T1, RAC-beta serine/threonine-protein kinase; assay: Induction of AKT2 degradation in human SW620 cells assessed as reduction in total AKT level at 1 uM measured after 18 hrs by TMT-MS analysis; format: cell-based; procedure, shortened: as §5

T1 sequence (P31751 whole entry): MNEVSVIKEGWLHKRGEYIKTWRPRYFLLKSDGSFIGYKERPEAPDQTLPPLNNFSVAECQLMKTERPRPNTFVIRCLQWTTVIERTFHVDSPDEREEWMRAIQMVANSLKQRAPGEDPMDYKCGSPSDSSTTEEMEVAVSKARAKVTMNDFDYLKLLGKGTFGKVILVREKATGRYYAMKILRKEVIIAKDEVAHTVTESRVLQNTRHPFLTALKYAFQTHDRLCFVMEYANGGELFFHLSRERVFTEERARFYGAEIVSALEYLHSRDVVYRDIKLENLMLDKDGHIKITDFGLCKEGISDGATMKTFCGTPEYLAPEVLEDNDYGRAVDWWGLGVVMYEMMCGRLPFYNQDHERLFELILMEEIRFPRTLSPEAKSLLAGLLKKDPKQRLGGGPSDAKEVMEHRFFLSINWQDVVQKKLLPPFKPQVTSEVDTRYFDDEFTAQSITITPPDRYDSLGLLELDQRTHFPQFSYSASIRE
Chain of RAC-gamma serine/threonine-protein kinase (Q9Y243 whole entry): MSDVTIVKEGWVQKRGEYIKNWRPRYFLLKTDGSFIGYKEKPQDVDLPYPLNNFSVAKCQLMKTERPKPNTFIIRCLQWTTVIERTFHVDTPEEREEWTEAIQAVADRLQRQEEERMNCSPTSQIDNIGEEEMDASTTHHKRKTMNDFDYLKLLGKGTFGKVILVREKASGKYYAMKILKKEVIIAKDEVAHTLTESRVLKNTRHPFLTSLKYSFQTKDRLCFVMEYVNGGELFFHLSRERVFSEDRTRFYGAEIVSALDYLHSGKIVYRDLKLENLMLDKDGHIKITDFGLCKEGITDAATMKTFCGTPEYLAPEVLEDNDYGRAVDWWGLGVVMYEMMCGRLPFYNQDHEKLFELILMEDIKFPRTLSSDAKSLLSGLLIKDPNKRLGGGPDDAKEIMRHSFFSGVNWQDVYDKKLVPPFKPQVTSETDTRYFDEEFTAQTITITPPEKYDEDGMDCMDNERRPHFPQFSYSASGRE

Cc1ncsc1-c1ccc([C@H](C)NC(=O)[C@@H]2C[C@@H](O)CN2C(=O)[C@@H](NC(=O)CCCCCCCCCCNC(=O)CCc2cccc(-c3ccc4nc(-c5cccnc5N)n(-c5ccc(C6(N)CCC6)cc5)c4n3)c2)C(C)(C)C)cc1
Activity (SW-620 [1]): Active | GI50 (SW-620 [2]): 3100 nM | Activity [3]: Non-Toxic | Cmax [4]: 1000 nM | Tmax [5]: 30 min | concentration at 12 h [6]: > 100 nM | Activity [7]: Active | Activity [8]: Active | inhibition (PC-3): Active | Activity [9]: Active | Activity [10]: Active | IC50 [11]: 798 nM | IC50 [12]: 90 nM | IC50 [13]: 544 nM | EC50 [14]: 23 nM | Activity [15]: 100% | Activity [16]: Active | Activity [17]: Active | Activity [18]: Active | Activity [19]: Active | Activity [20]: Dde | Activity [21]: 100% | Activity [22]: Tde | Activity [23]: 100% | Activity [24]: Active | inhibition [25]: Active | Activity [26]: Active
